CHOP UPR activ – activators of apoptotic CHOP UPR arm, primary screen, cell-based, CHO-CHOP luciferase reporter, luminescence, uHTS. 330,000 tested, 0.34% active. AID 449763, 2010. activation, % at 10 µM. UPR activation; percent of tunicamycin response over DMSO baseline;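 active = at 10 µM dose, activation of 40% or more, normalized to positive control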;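 note: 100% = tunicamycin at 10 µg/mL and 0% = DMSO alone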
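Test system: CHO-CHOP cells, stable luciferase reporter of PERK-eIF2a-CHOP signalling | Quantity: 500 CHO-CHOP cells per well | Buffer or medium: F12 plus 10% serum | Compound dosing: 10 µM single point, 0.5% DMSO | Schedule: 6 h compound treatment, 37 °C | Signal: Luciferase luminescence | Control set: Tunicamycin high control, DMSO low control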
CHOP inhibitor – inhibitors of CHOP promoter induction, primary screen, cell-based, unfolded protein response, luciferase reporter; CHO-K1 CHOP-promoter luciferase, tunicamycin-induced, 15-18 h; inhibition, % at 10 µM; 220,000 tested, 3.8% active;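 active = compounds that reduced the stress-induced luciferase reporter signal by more than about 70% of percent inhibition, limit read from the data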;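 note: 0% = tunicamycin plus vehicle and 100% = wells without tunicamycin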
Jurkat NFkB inh – inhibitors of induced NF-kB luciferase reporter, primary screen, TCR NF-kB activation inhibitor project, cell-based, luminescence, uHTS. AID 435003, 2010. inhibition, % at 4 µM. Jurkat, PMA/ionomycin-induced NF-kB luciferase reporter. 330,000 tested, 0.53% active; in the data active = inhibition above about 50%
XBP1 UPR activ – activators of adaptive XBP1 UPR arm, primary screen, cell-based, CHO-XBP1 luciferase reporter, luminescence, uHTS; IRE1-XBP1 UPR activation; percent of tunicamycin response, DMSO as zero; 330,000 tested, 0.33% active; activation, % at 20 µM; AID 463104, 2010;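 active = versus positive control, 20 µM dose yields 30% or more activation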;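 note: 100% = tunicamycin at 10 µg/mL and 0% = DMSO only wells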
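Material: CHO-XBP1 cells stably carrying IRE1-XBP1-driven luciferase reporter | Medium: F12 with 10% serum | Compound dosing: 20 µM single concentration, DMSO 1% | Incubation: Overnight seeding at 37 °C, 6 h compound treatment at 37 °C | Detection: Steady-Glo luminescence read | Read-out basis: % activation of reporter signal versus tunicamycin and DMSO controls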
697 NFkB inh – inhibitors of PMA/ionomycin-induced NF-kB reporter, 697 cells, primary screen, B-cell NF-kB inhibitor project, cell-based, luminescence, uHTS | 330,000 tested, 0.33% active | inhibition, % at 4 µM | 697 B-cell NF-kB luciferase reporter, 16 h; in the data active = inhibition above about 35%
* hit, by the source's call; x = not tested or not shown. Many of the other results were omitted from the sample, so hits are more common in it than they were.

SMILES | CHOP UPR activ | CHOP inhibitor | Jurkat NFkB inh | XBP1 UPR activ | 697 NFkB inh
COc1ccc(N2CCN(C(=O)c3ccc(CS(=O)(=O)c4ccc(Br)cc4)o3)CC2)cc1 | -3 | x | 21 | -1 | -27
Cc1ccc(NC(=O)CSc2ncc3ccccn23)cc1 | 2 | -21 | -14 | 5 | -7
OC(CCN1CCOCC1)(c1ccc(Cl)cc1)C1CCCCC1 (centres undefined) | -1 | 80* | -3 | -1 | -4
COc1ccc(N2CCN(C(=O)c3ccc(C(C)(C)C)cc3)CC2)cc1 | 0 | 85* | 4 | 0 | 10
Cc1ccc(C(=O)CSc2nnc(-c3ccc4[nH]c(C)c(C)c4c3)o2)cc1C | 0 | 74* | 5 | -1 | 19
O=C(c1ccncc1)N1CCN(S(=O)(=O)c2ccc(OC(F)(F)F)cc2)CC1 | -2 | x | -15 | 0 | 2
Cc1ccc2nc(-c3ccccc3)cn2c1 | -11 | 76* | 46 | -17 | -7
COc1cccc(NC(=O)Nc2ccc(C(C)(C)C)cc2)c1 | 6 | 93* | -99 | 0 | -187
CC1C/C(=C\c2cccnc2)C(=O)/C(=C/c2cccnc2)C1 (centres undefined) | x | 102* | x | x | x
CN1CCN(C2Cc3cc(Cl)ccc3Sc3cc(F)ccc32)CC1 (centres undefined) | 2 | x | -8 | 4 | -2
CCCc1nc2sc3c(=O)n(N)cnc3c2c2c1CCCC2 | 4 | 74* | 1 | 6 | 12
CCn1c(NC(=O)c2ccccc2F)c(-c2cccs2)c(=O)c2ccccc21 | -1 | 9 | -10 | 1 | 4
COc1ccc(-c2csc(N3C(=O)CNC3=S)n2)cc1 | x | -22 | x | x | x
CC(CCc1ccccc1)NC(=O)c1ccc(C(=O)NC(C)CCc2ccccc2)cc1 (centres undefined) | 3 | 82* | 49 | -3 | -54
O=C(NCC1(c2ccccc2)CCCC1)c1ccc(Br)cc1 | 1 | 74* | 6 | -1 | 6
CC1CCN(S(=O)(=O)c2ccc3c(c2)N(C)C(=O)CC(=O)N3C)CC1 | -1 | x | 6 | -1 | 7
Cc1cccc(S(=O)(=O)Nc2cc(Cl)ccc2N2CCOCC2)c1 | 1 | x | 14 | -2 | 19
CCn1c(=NC(=O)c2ccc(S(=O)(=O)N3CCOCC3)cc2)sc2cccc(OC)c21 | 7 | 83* | 11 | 6 | -29
O=[N+]([O-])c1cc([N+](=O)[O-])c(Oc2cc(F)ccc2F)cc1NN1CCCCC1 | -1 | x | 4 | 2 | -4
O=[N+]([O-])c1cccnc1NCCNc1ncc(C(F)(F)F)cc1Cl | 6 | 75* | -78 | 3 | -105
NC(=O)COC(=O)c1ccc(Cl)c(S(=O)(=O)N(Cc2ccccc2)c2ccc(Cl)cc2)c1 | -2 | 85* | 1 | -1 | 11
CCCCOc1ccc(CNC(=S)N/N=C/c2ccc(OC)c(OC)c2)cc1 | 2 | 88* | 3 | -1 | -7
O=C(O)CCNC(=O)CCCn1nnc2ccccc2c1=O | 0 | 10 | -21 | -3 | -1
CC(SC1=NCCS1)C(=O)Nc1nnc(-c2ccc(F)cc2)s1 (centres undefined) | 4 | 64 | 6 | -3 | -2
CCN(CC)CCCNC(=O)c1nn2c(C(F)(F)F)cc(-c3ccccc3)nc2c1Cl | 3 | x | 12 | 1 | 1
SMILES | CHOP UPR activ | CHOP inhibitor | Jurkat NFkB inh | XBP1 UPR activ | 697 NFkB inh
CC(=O)c1cccc(NC(=O)C2CC(=O)N(C3CCCC3)C2)c1 (centres undefined) | -2 | x | -4 | 2 | 6
COc1ccc2ccccc2c1C(O)c1nccn1C (centres undefined) | 1 | 84* | 4 | 2 | -1
C=CCn1c(SC(C)C(=O)c2c(N)n(C)c(=O)n(C)c2=O)nnc1-c1ccoc1C (centres undefined) | 0 | x | 6 | -3 | 14
CC(C)(C)OC(=O)CNC(=O)c1[nH]cnc1C(=O)N[C@@H](Cc1ccccc1)C(=O)OC(C)(C)C | 0 | 90* | 4 | 2 | 8
CCCN1C(=O)/C(=C/c2c(NCCCOC(C)C)nc3c(C)cccn3c2=O)SC1=S | 3 | 34 | -9 | 0 | -2
Cc1ccc(S(=O)(=O)N2CCN(c3nc4ccccc4nc3-n3nc(C)cc3C)CC2)cc1 | 3 | 73* | 3 | 1 | -5
O=C(COC(=O)CCC1CCCC1)Nc1ccc(Cl)cn1 | 1 | 73* | 2 | -3 | 7
CC(C)(C)N/N=C1\CC(c2ccccc2)Oc2ccccc21 (centres undefined) | 1 | 73* | -1 | 1 | -6
COc1ccc(Cl)cc1NC(=O)CN(C)C1CCCCC1 | -1 | 76* | -8 | 2 | 7
O=C(Cn1cnc2sc(-c3ccccc3)cc2c1=O)NCCc1ccccc1 | -1 | 73* | -15 | 0 | -33
COc1ccccc1NC(=O)c1ccc(Cl)c(S(=O)(=O)NCc2ccco2)c1 | 0 | x | 1 | -3 | 24
Cc1ccc(C)c(NC(=O)C(Sc2ncnc3ccccc23)c2ccccc2)c1 (centres undefined) | -1 | 33 | 6 | -1 | -7
O=C(O)c1ccc(N/N=C/c2cn(Cc3ccccc3F)c3ccccc23)cc1 | 3 | 13 | -22 | 4 | -110
Cc1cccc(OCC(=O)Nc2cc(C)c(C)cc2O)c1 | 2 | 30 | 7 | -1 | -9
O=c1c2c3nc4ccccc4nc3n(Cc3ccccc3)c2ncn1Cc1ccco1 | x | 74* | x | x | x
COc1ccc2nc(NC(=O)c3ccc(F)cc3)sc2c1 | 6 | x | -109 | 2 | -164
Cc1cc(C)nc(SCC(=O)N/N=C\C(Br)=C\c2ccccc2)n1 | 0 | 51 | 1 | -2 | -10
COC(=O)c1ccc(OC(=O)CS(=O)c2ccccc2[N+](=O)[O-])cc1 (centres undefined) | -1 | 9 | 18 | -3 | 23
NC(=NC(=O)c1ccc(OCC(F)(F)F)nc1)c1ccc(Cl)cc1 | -2 | 82* | 10 | -2 | 6
COc1ccc(N=Cc2nc(-c3ccccc3)oc2OC(=O)c2ccccc2)cc1 | 25 | 30 | -75 | 26 | -100
NCCCCCCCCCCN | x | 8 | x | x | x
CCCc1nc(SCC(=O)N2CCCc3ccccc32)c2c(=O)n(C)c(=O)n(C)c2n1 | 5 | 70 | -4 | -2 | -14

Screening results (PubChem BioAssay)
